Screens from PubChem.
The list is not random: actives were taken first. Their share in the collection is about 2.2%.
FLuc inh counter – firefly luciferase enzyme inhibitors, primary screen, artefact control for luciferase-based inhibitor screens, biochemical, luminescence, ATPLite; actives 1.5% (n = 200,000); Luciferin 4-monooxygenase (Photinus pyralis), P08659; 10 min; inhibition, % at 10 µM;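 active means inhibition above about 50% when tested at 10 µM, limit read from the data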
Target sequence (P08659 whole entry, looked up): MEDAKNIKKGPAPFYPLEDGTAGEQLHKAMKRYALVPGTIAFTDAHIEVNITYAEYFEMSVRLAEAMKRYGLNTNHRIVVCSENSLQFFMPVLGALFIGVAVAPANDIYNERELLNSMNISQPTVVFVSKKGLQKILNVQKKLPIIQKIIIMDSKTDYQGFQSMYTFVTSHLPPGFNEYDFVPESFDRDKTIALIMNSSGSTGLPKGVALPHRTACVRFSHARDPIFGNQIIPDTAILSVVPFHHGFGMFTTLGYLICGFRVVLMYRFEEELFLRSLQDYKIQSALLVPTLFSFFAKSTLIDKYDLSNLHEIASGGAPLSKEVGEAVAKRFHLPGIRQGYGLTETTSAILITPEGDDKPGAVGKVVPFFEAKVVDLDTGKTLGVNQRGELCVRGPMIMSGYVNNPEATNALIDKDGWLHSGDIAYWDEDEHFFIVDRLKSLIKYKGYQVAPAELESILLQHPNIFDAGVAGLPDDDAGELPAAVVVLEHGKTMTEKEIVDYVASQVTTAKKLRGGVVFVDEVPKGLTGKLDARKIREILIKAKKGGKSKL
NF-kB expr up – activators of NF-kB expression in neurons, primary screen, cell-based, HTS | human neuronal cells, NF-kB reporter expression; active compounds read high | fold change at 12.5 µM | actives 1.6% (n = 190,000) | AID 1239, 2008; in the data active means fold change above about 3.3
PPC-1+TRAIL kill – compounds killing PPC-1 cancer cells with TRAIL present, primary screen, TRAIL potentiator project, ATPLite luminescence, uHTS. PPC-1 cells + TRAIL, ATPLite viability luminescence. cell killing (% activity), % at 4 µM or 5 µM. actives 0.41% (n = 220,000);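 active means cell killing above 50% in the first pass at 4 µM, then a duplicate retest at 5 µM averaging 50% or more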;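 further: plate controls were cells with TRAIL plus DMSO for no effect and medium-only wells lacking cells for full effect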
FLuc act counter – FLuc activators, initial screening, artefact control for FLuc-dependent activation tests, biochemical, ATPlite luminescence | Luciferin 4-monooxygenase (Photinus pyralis), P08659 | ATPlite luciferase biochemical, 10 min; 0 = ATP-free wells, 1 = DMSO control | activation factor at 10 µM | 200,000 tested, under 10 active | AID 1027, 2008;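 active means luciferase activation factor, scaled between plate controls, of at least 2 with compound at 10 µM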
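Material: luciferase plus luciferin reagent, cell-free. Medium: PBS buffer for ATP. Also added: ATP substrate, dispensed from a 10.24 µM working solution in PBS. Doses: test compounds dosed from 2 mM stocks in 100% DMSO. Incubation: 10 min post-reagent at room temperature. Technique: light output (luminescence). Read-out basis: luminescence gain marking luciferase activators.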
APP 5'UTR act – activators of APP 5'UTR luciferase reporter, primary screen, SH-SY5Y cells | SH-SY5Y APP 5'UTR luciferase reporter, luminescence; zero percent = DMSO vehicle wells | activation, % at 2 µM | actives 1% (n = 190,000) | AID 1276, 2008;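 active means activation above a set limit, based on mean plus 3 SD of controls, cut at about 140% in these data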
C8 TRAIL sens – viability loss with TRAIL in NB7+C8 cells, primary screen, TRAIL sensitizer project, cell-based, ATPlite luminescence; inhibition (viability loss, TRAIL sensitization), % at 10 µM; actives 1% (n = 360,000); AID 624354, 2012;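 active means compounds causing at least 50% loss of cell viability in the single-dose screen, relative to plate controls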
An asterisk follows results filed as active; · = no result given.

SMILES	FLuc inh counter	NF-kB expr up	PPC-1+TRAIL kill	FLuc act counter	APP 5'UTR act	C8 TRAIL sens
Cc1ccc(-c2nc3ccccc3n2C)o1	68*	3.6*	45	0.3	46	34
COc1ccc(CCc2nnc(CCC(=O)N(C)Cc3ccncc3C)o2)cc1	-2	1.3	15	1	-5	-4
O=C(/C=C/c1ccccc1Br)c1ccc2c(c1)OCO2	·	·	·	·	·	-18
O=C(CSc1ncc(-c2ccccc2)n1C1CCCC1)N1CCc2ccccc21	-5	1	4	1	10	7
Cc1cccc(C(=O)NCC(=O)OCC(=O)c2ccc(Cl)s2)c1	·	·	·	·	·	15
COc1ccc(C(=O)CN2C(=O)c3ccccc3S2(=O)=O)cc1	·	·	38	·	·	65*
CC(C)c1ccc(NC(=O)Nc2nc(C(N)C3CCCCC3)cs2)cc1 (stereo unspecified)	·	·	·	·	·	88*
CCC(=O)Nc1ccccc1C(=O)OCC(=O)c1ccc2ccccc2c1	0	0.51	6	1	1	1
O=C1c2cccc3cccc(c23)C(=O)N1OS(=O)(=O)c1ccc(Br)cc1	-5	1.2	5	1.1	3	9
O=C(c1cnn(-c2ccccc2)c1)c1ccccc1O	39	9.5*	14	0.6	184*	27
COc1ccc(-c2nnc(N)s2)cc1	26	1.8	23	0.7	9	12
Cn1cccc1C(=O)Nc1nc(-c2ccccn2)cs1	18	5.1*	17	0.8	43	15
Cc1cc(Br)cn2c(Cc3cccc(F)c3)c(C3CCCCC3)nc12	·	·	·	·	·	3
O=C(COC(=O)c1ccc(S(=O)(=O)N2CCCCC2)cc1)NCc1ccc(F)cc1	·	·	·	·	·	5
O=C(Cc1ccccc1)Nc1ccc(NC(=O)C2CCCCC2)nc1	-3	1	·	1	-27	7
N#C/C(=C\c1ccc(N2CCCCC2)o1)C(N)=O	9	1.3	8	0.9	30	8
Nc1c2c(nc3sc4c(c13)CCCCC4)CCCCC2	62*	4*	4	0.4	185*	65*
Cc1ccc(NC(=O)c2ccccc2)cc1	43	3.5*	-2	0.6	97	20
O=C(Nc1ccc(NC(=O)C2CC2)nc1)c1ccccn1	62*	0.96	2	0.4	110	40
O=C(COC(=O)c1cccnc1Cl)c1ccccc1	59*	1.3	26	0.4	0	-24
CC(=O)Nc1cccc(-c2cn3ccc(C)cc3n2)c1	76*	4.2*	27	0.2	98	47
Fc1ccc2nc(Nc3nc4cc5c(cc4s3)OCCO5)sc2c1	52*	1.6	21	0.5	102	26
C/C(=N/NC(=O)c1ccco1)c1cccc(NC(=O)c2ccc(C)s2)c1	69*	1.2	25	0.3	25	26
O=C(COC(=O)c1cccc(S(=O)(=O)NCc2ccccc2)c1)c1ccc2c(c1)OCCO2	54*	0.77	30	0.5	4	0
COc1cc(C2Nc3ccccc3C(=O)N2c2ccc3c(c2)OCCO3)ccc1OCC(C)C (stereo unspecified)	10	1.1	27	0.9	107	55*
COC(=O)c1cccc(NC(=O)/C=C/c2cccc([N+](=O)[O-])c2)c1	5	1	26	1	20	15
CCOc1ccc(CCNC(=O)COC(=O)c2sccc2C)cc1OCC	·	·	·	·	·	2
Cc1c(CCC(=O)O)c(=O)oc2cc(OCc3ccccc3Br)ccc12	·	·	·	·	·	4
O=C(NCC(c1ccccc1Cl)N1CCCC1)C1CCN(C(=O)Nc2ccccc2)CC1 (stereo unspecified)	·	·	·	·	·	-7
c1ccc2c(c1)cnc1ccccc12	·	·	12	·	·	-7
